Hit rate of the full screen: of about 240,000 compounds, about 950 (0.4%) were called active. This is one part of a sample in which actives are shown more often than they occur.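 How the source made its calls: active means lipid droplet intensity inhibited by at least 50%, with more than 500 cells counted; inconclusive means wells with under 300 cells, treated as cytotoxic; inactive means the rest.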
Experiment: inhibitors of hepatocyte lipid droplet formation, primary screen, imaging, high-throughput imaging, BODIPY stain (AID 1656);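 on cell count: cells counted across two imaged fields per well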
Details: AML12 mouse hepatocytes, oleate lipid droplets, at 6.5 µM; cell count: measured here: cell count, cytotoxicity flag; inhibition: stronger effect = higher value
Method in brief: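 System: AML12 hepatocytes (mouse). Probe or stimulus: oleic acid at 100 µM to induce lipid droplet formation. Times: overnight treatment with compound plus oleate. Detection: Image-based BODIPY and DAPI two-channel analysis. Evaluation: percent inhibition of filter-corrected integrated lipid droplet intensity per well.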

Compound	cell count [cells]	inhibition
CCCN(CCC)c1nc2c(C)cccn2c(=O)c1/C=C1/SC(=S)N(Cc2ccco2)C1=O	775	57.5% (active)
CCN1C(=O)/C(=C2/Sc3ccccc3N2CCCS(=O)(=O)O)SC1=S	691	-5.7% (inactive)
CC(=O)c1ccc(N2CCN(C(=O)C3CCN(S(=O)(=O)c4ccc5c(c4)CC(C)N5C(=O)C4CC4)CC3)CC2)cc1 (stereo not given)	672	-0.3% (inactive)
CC(Cc1cccs1)N(Cc1ccc(Cl)cc1)C(=O)c1ccncc1 (stereo not given)	838	-16% (inactive)
COc1ccc(NC(=O)CN2C(=O)COc3ccc(S(=O)(=O)N4CCOCC4)cc32)c(OC)c1	694	-1.6% (inactive)
CC(=O)N1CCN(c2ccccc2NC(=S)NC(=O)c2cc3ccccc3o2)CC1	682	29.4% (inactive)
COc1ccc(C(=O)NC2CCCc3c2cnn3-c2cccc(C)c2C)c(OC)n1 (stereo not given)	767	-1.4% (inactive)
O=C(c1ccccc1)N1CCC(CC2CC(c3ccc(Cl)cc3)=NO2)(C(=O)NCC2CCCCC2)CC1 (stereo not given)	817	-15.1% (inactive)
CC(=O)c1ccc(NC(=O)c2sc3nc4n(c(=O)c3c2C)CCCCC4)cc1	749	9.9% (inactive)
Cc1ccc(CNC(=O)CCS(=O)(=O)c2ccc3c(c2)CC(C)N3C(=O)C2CC2)o1 (stereo not given)	715	-2.5% (inactive)
COc1ccc(NC(=O)CN2C(=O)CSc3ccc(S(=O)(=O)N4CCC(C)CC4)cc32)cc1	698	-8.1% (inactive)
COc1ccc(C)cc1N(C(=O)Cn1nnc(-c2ccc(C)o2)n1)C(C(=O)NC1CCCC1)c1ccncc1 (stereo not given)	749	-20.1% (inactive)
COc1ccc(Cl)cc1NC(=O)CN(C)C(=O)CCCc1c[nH]c2ccccc12	812	53.5% (active)
CS(=O)(=O)N(CC(=O)N1CCOCC1)c1cccc(Cl)c1Cl	792	-9.9% (inactive)
COc1ccc(CCNC(=O)CCCCCNC(=O)N2CCn3c2nc2ccccc23)cc1OC	692	0.7% (inactive)
COc1cc2ccccc2cc1C(=O)Nc1ccc(N2CCOCC2)cc1	835	-4.2% (inactive)
CN(CC1CCCN(CCc2cccc(C(F)(F)F)c2)C1)C(=O)c1ccc2nc[nH]c2c1 (stereo not given)	744	-11.4% (inactive)
COc1ccc(/C=C(/CC(=O)Nc2ccc(C)cc2)c2nc3ccccc3s2)cc1	713	-0.1% (inactive)
Cc1cccn2c(=O)c(/C=C(\C#N)C(N)=O)c(N3CCCCCC3)nc12	788	1.2% (inactive)
CCc1ccc2nc(N(CCCN(C)C)C(=O)c3ccc4c(c3)OCCO4)sc2c1	802	0% (inactive)
COc1ccc(N(CC(=O)Nc2cc(OC)cc(OC)c2)S(=O)(=O)c2c(C)n[nH]c2C)cc1	704	-4% (inactive)
Cc1ccc(-c2csc(NC(=O)Cc3cccs3)n2)cc1C	732	12.4% (inactive)
CC(C)(C)NC(=O)Cn1cnc2cc([N+](=O)[O-])ccc2c1=O	720	58.1% (active)
CCOC(=O)c1cccc(NC(=O)CCc2nnc3ccc(N4CCOCC4)nn23)c1	652	-5.8% (inactive)
COc1ccc(/C=C2\SC(=S)N(CCCC(=O)NC3CCCC3)C2=O)cc1OC	711	-15.3% (inactive)

Compound	cell count [cells]	inhibition
O=C1/C(=C/c2ccc(F)cc2)SC(=S)N1CCCC(=O)N1CCCCC1CCO (stereo not given)	789	-7.9% (inactive)
COc1ccc(-c2c(C#Cc3ccccc3)c3ccccc3n2C)cc1	742	-11.3% (inactive)
CCC1=Nc2cc(C(=O)NCCN3CCCC3)ccc2Sc2ccc(C)cc21	726	4.6% (inactive)
COc1ccc(C(CNC(=O)COc2ccccc2OC)N2CCCCC2)cc1 (stereo not given)	697	-15% (inactive)
Cc1nc2cc(C(F)(F)F)ccc2n1CCNc1nc(-c2cc(Cl)c(N)c(Cl)c2)cs1	750	8.1% (inactive)
O=[N+]([O-])c1ccccc1N/N=C1\CCc2ccccc21	658	60.3% (active)
CC(C)=CCCC(C)CN1CCC(n2nccc2NC(=O)c2ccccc2)CC1 (stereo not given)	722	2.9% (inactive)
CCOC(=O)CC1C(=O)NCCN1c1nc2c(C)cccn2c(=O)c1/C=C1\SC(=S)N(C(C)CC)C1=O (stereo not given)	696	36.8% (inactive)
COc1ccc(C(=O)NC2CC(C)(C)Cc3c2cnn3-c2ccccc2C)o1 (stereo not given)	621	-21% (inactive)
CN(C)c1ccc(/C=N/Nc2cc(N3CCOCC3)nc(N3CCOCC3)n2)cc1	716	-2.2% (inactive)
COc1ccc(N(Cc2cc3ccc(C)cc3[nH]c2=O)S(=O)(=O)c2ccccc2)cc1	764	-6.7% (inactive)
CCCN1CCn2c3c(c4cc(Br)ccc42)CCCC31 (stereo not given)	795	-5.9% (inactive)
O=S(=O)(c1ccc(Br)cc1)c1nc(-c2ccccc2)oc1N1CCOCC1	610	-17.8% (inactive)
CCOC(=O)C1(Cc2ccccc2C)CCCN(C(=O)CCc2c(C)noc2C)C1 (stereo not given)	656	-27.4% (inactive)
O=S(=O)(c1ccc(Cl)cc1)c1nc(-c2ccco2)oc1N1CCCCC1	633	-18% (inactive)
COc1ccc(C(=O)Nc2ccccc2C(=O)NCc2ccco2)cc1	738	-20.2% (inactive)
C(=N/Nc1cc(N2CCOCC2)nc(N2CCOCC2)n1)/c1ccccc1	583	120% (active)
CC1CCCN(CCCNC(=O)CN2C(=O)COc3ccc(S(=O)(=O)N4CCOCC4)cc32)C1 (stereo not given)	780	-12.4% (inactive)
Cc1ccc(-n2nc3c(=O)n(C(C)C(=O)NCc4ccc5c(c4)OCO5)nc(C)c3c2C)cc1 (stereo not given)	665	15.4% (inactive)
COc1cc(/C=N/NC(=O)c2cccnc2)ccc1OC(=O)c1cccc(Br)c1	669	-11.9% (inactive)
O=[N+]([O-])c1cc(C(F)(F)F)ccc1NN=C1CCCC1	631	1.6% (inactive)
Cc1ccc(NC(=O)c2cc(-c3ccccc3O)n[nH]2)cc1C	660	31.5% (inactive)
COc1ccc(/C=N/N=C2/C(=O)Nc3ccccc32)cc1O	676	9.7% (inactive)
COCCc1nn2c(=O)cc(COC(=O)c3cc(OC)c(OC)c(OC)c3)nc2s1	701	7.1% (inactive)
Cc1nn(C(C)C(=O)NCCC2=CCCCC2)c(=O)c2nn(-c3ccccc3)c(C)c12 (stereo not given)	685	-3.8% (inactive)

Source: PubChem BioAssay AID1656 (Sanford-Burnham Center for Chemical Genomics, 2009)
